Experimental data: ChEMBL document CHEMBL3588850, “Multivalent Amino Sugars to Recognize Different TAR RNA Conformations” (Medchemcomm, 2014)
Active and inactive are the calls of the source. The rule behind the calls is not given here.

Experiments:
Nucleic Acid [1] = assay: Binding affinity to HIV1 TAR RNA U3 bulge mutant at assessed as association constant at pH 6.8 by ethidium bromide displacement assay based Scatchard analysis method; type: nucleic-acid assay; conditions: Human immunodeficiency virus 1
In short: (§1)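 Synthetic 2′-ACE-protected TAR RNA, deprotected, heated 98 °C 5 min, then ice-cooled 15 min. TAR RNA at 200 nM/strand with ethidium bromide 5 μM in 100 mM KCl, 10 mM SC, 0.5 mM EDTA, pH 6.8. Ligand added stepwise, ≤4% v/v. Excitation 545 nm, emission 580–660 nm, intensity at 610 nm normalized. IC50 from sigmoidal fit of fraction EtBr displaced vs log ligand; association constants from Scatchard analysis.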

Nucleic Acid [2] = assay: Binding affinity to HIV1 TAR RNA bulgeless mutant assessed as association constant at pH 6.8 by ethidium bromide displacement assay based Scatchard analysis method; type: nucleic-acid assay; conditions: Human immunodeficiency virus 1; in short: as §1
Nucleic Acid [3] = assay: Binding affinity to HIV1 TAR RNA bulgeless tetraloop mutant assessed as association constant at pH 6.8 by ethidium bromide displacement assay based Scatchard analysis method; type: nucleic-acid assay; conditions: Human immunodeficiency virus 1; in short: as §1
Nucleic Acid [4] = assay: Binding affinity to HIV1 TAR RNA tetraloop mutant assessed as association constant at pH 6.8 by ethidium bromide displacement assay based Scatchard analysis method; type: nucleic-acid assay; conditions: Human immunodeficiency virus 1; in short: as §1
Nucleic Acid [5] = assay: Binding affinity to HIV1 TAR RNA bulgeless mutant at pH 6.8 by ethidium bromide displacement assay; type: nucleic-acid assay, Human immunodeficiency virus 1; in short: as §1
Nucleic Acid [6] = assay: Binding affinity to HIV1 TAR RNA bulgeless tetraloop mutant at pH 6.8 by ethidium bromide displacement assay; type: nucleic-acid assay, Human immunodeficiency virus 1; in short: as §1
Nucleic Acid [7] = assay: Binding affinity to wild type HIV1 TAR RNA at pH 6.8 by ethidium bromide displacement assay; type: nucleic-acid assay, Human immunodeficiency virus 1
In short: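 TAR RNA (200 nM/strand) and EtBr (5 μM) in 100 mM KCl, 10 mM SC, 0.5 mM EDTA, pH 6.8, titrated with ligand aliquots (at most 4% v/v). Fluorescence excited at 545 nm and read at 610 nm. IC50 is the ligand concentration that displaces 50% of EtBr, taken from a sigmoidal fit of fraction displaced versus log ligand concentration.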

Nucleic Acid [8] = assay: Binding affinity to HIV1 TAR RNA U3 bulge mutant at pH 6.8 by ethidium bromide displacement assay; type: nucleic-acid assay, Human immunodeficiency virus 1; in short: as §1
Nucleic Acid [9] = assay: Binding affinity to HIV1 TAR RNA tetraloop mutant at pH 6.8 by ethidium bromide displacement assay; type: nucleic-acid assay, Human immunodeficiency virus 1; in short: as §1
Nucleic Acid [10] = assay: Binding affinity to wild type HIV1 TAR RNA assessed as association constant at pH 6.8 by ethidium bromide displacement assay based Scatchard analysis method; type: nucleic-acid assay; conditions: Human immunodeficiency virus 1
In short: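 Ethidium bromide displacement: 5 μM EtBr with TAR RNA at 200 nM/strand (under 20% of EtBr bound) in 100 mM KCl, 10 mM SC, 0.5 mM EDTA, pH 6.8. Ligand added in concentrated aliquots, at most 4% v/v. Excitation 545 nm, emission 580–660 nm, intensity at 610 nm. Association constant obtained by Scatchard analysis of the titration data.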

Nucleic Acid [11] = assay: Induction of conformational changes in wild type HIV1 TAR RNA assessed as increase in intensity in 265 nm region using 1 molar equivalents of compound at pH 6.8 by CD spectroscopy; type: nucleic-acid assay; conditions: Human immunodeficiency virus 1
Nucleic Acid [12] = assay: Induction of conformational changes in wild type HIV1 TAR RNA assessed as changes in 210 to 220 nm region using 1 molar equivalents of compound at pH 6.8 by CD spectroscopy; type: nucleic-acid assay; conditions: Human immunodeficiency virus 1

SMILES | K (Nucleic Acid [1]) [×10⁶ /M] | K (Nucleic Acid [2]) | K (Nucleic Acid [3]) [×10⁷ /M] | K (Nucleic Acid [4]) | IC50 (Nucleic Acid [5]) [nM] | IC50 (Nucleic Acid [6]) [nM] | IC50 (Nucleic Acid [7]) [nM] | IC50 (Nucleic Acid [8]) [nM] | IC50 (Nucleic Acid [9]) [nM] | K (Nucleic Acid [10]) | Activity (Nucleic Acid [11]) | Activity (Nucleic Acid [12])
NC[C@@H]1O[C@H](O[C@H]2[C@@H](O)[C@H](O[C@@H]3[C@@H](O)[C@H](N)C[C@H](N)[C@H]3O[C@H]3O[C@H](CN)[C@@H](O)[C@H](O)[C@H]3N)O[C@@H]2Cn2cc(COCCCCCCCCOCc3cn(C[C@H]4O[C@@H](O[C@@H]5[C@@H](O)[C@H](N)C[C@H](N)[C@H]5O[C@H]5O[C@H](CN)[C@@H](O)[C@H](O)[C@H]5N)[C@H](O)[C@@H]4O[C@H]4O[C@@H](CN)[C@@H](O)[C@H](O)[C@H]4N)nn3)nn2)[C@H](N)[C@@H](O)[C@@H]1O | 4.8 | 6.8 ×10⁷ /M | 7.2 | 1.4 ×10⁷ /M | 108 | 106 | 156 | 234 | 188 | 7.6 ×10⁶ /M |  | 
NC[C@@H]1O[C@H](O[C@H]2[C@@H](O)[C@H](O[C@@H]3[C@@H](O)[C@H](N)C[C@H](N)[C@H]3O[C@H]3O[C@H](CN)[C@@H](O)[C@H](O)[C@H]3N)O[C@@H]2Cn2cc(COCCCCCCCCCCCCOCc3cn(C[C@H]4O[C@@H](O[C@@H]5[C@@H](O)[C@H](N)C[C@H](N)[C@H]5O[C@H]5O[C@H](CN)[C@@H](O)[C@H](O)[C@H]5N)[C@H](O)[C@@H]4O[C@H]4O[C@@H](CN)[C@@H](O)[C@H](O)[C@H]4N)nn3)nn2)[C@H](N)[C@@H](O)[C@@H]1O | 1.5 | 4.4 ×10⁷ /M | 2.7 | 2 ×10⁶ /M |  | 158 | 144 | 326 | 300 | 2.5 ×10⁷ /M |  | 
NC[C@@H]1O[C@H](O[C@H]2[C@@H](O)[C@H](O[C@@H]3[C@@H](O)[C@H](N)C[C@H](N)[C@H]3O[C@H]3O[C@H](CN)[C@@H](O)[C@H](O)[C@H]3N)O[C@@H]2Cn2cc(-c3cccc(-c4cn(C[C@H]5O[C@@H](O[C@@H]6[C@@H](O)[C@H](N)C[C@H](N)[C@H]6O[C@H]6O[C@H](CN)[C@@H](O)[C@H](O)[C@H]6N)[C@H](O)[C@@H]5O[C@H]5O[C@@H](CN)[C@@H](O)[C@H](O)[C@H]5N)nn4)c3)nn2)[C@H](N)[C@@H](O)[C@@H]1O |  | 1 ×10⁸ /M | 6.9 | 1.3 ×10⁷ /M | 130 | 142 | 110 | 244 | 180 | 1.4 ×10⁸ /M | Active | Active
C/C(CCc1cn(C[C@H]2O[C@@H](O[C@@H]3[C@@H](O)[C@H](N)C[C@H](N)[C@H]3O[C@H]3O[C@H](CN)[C@@H](O)[C@H](O)[C@H]3N)[C@H](O)[C@@H]2O[C@H]2O[C@@H](CN)[C@@H](O)[C@H](O)[C@H]2N)nn1)=C(/C)CCc1cn(C[C@H]2O[C@@H](O[C@@H]3[C@@H](O)[C@H](N)C[C@H](N)[C@H]3O[C@H]3O[C@H](CN)[C@@H](O)[C@H](O)[C@H]3N)[C@H](O)[C@@H]2O[C@H]2O[C@@H](CN)[C@@H](O)[C@H](O)[C@H]2N)nn1 | 2.6 | 3.6 ×10⁷ /M | 2.8 | 3.5 ×10⁶ /M | 142 | 162 | 146 | 338 | 210 | 1.1 ×10⁷ /M |  | 
